16 compounds from ChEMBL document CHEMBL1275329, “Fruitful adrenergic α(2C)-agonism/α(2A)-antagonism combination to prevent and contrast morphine tolerance and dependence” (J Med Chem, 2010) can be followed below.

Calls of active or inactive are those of the source. The rule behind the calls is not given here.

Assay [1] addresses T1, Alpha-2A adrenergic receptor (Homo sapiens) (UniProt P08913).
T1 sequence (whole entry): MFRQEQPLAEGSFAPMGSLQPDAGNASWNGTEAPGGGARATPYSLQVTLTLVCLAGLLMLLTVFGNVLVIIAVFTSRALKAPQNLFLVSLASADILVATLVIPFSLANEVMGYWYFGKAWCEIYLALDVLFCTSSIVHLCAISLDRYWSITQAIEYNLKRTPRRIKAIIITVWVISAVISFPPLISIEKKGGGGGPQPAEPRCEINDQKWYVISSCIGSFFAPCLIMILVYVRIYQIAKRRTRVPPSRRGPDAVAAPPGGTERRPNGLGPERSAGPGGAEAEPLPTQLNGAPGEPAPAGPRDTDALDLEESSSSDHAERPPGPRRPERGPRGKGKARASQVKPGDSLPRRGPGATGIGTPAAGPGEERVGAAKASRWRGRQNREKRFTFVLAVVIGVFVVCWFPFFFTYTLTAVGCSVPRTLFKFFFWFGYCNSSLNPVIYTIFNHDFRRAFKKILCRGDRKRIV
The experiment in a line: Antagonist activity at human alpha2A adrenoceptor expressed in CHO cells assessed as effect on agonist-induced extracellular acidification by microphysiometry. In kind it is functional, cell-based. In outline: (§1)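 CHO cells stably expressing one human α2-AR subtype were run on the Cytosensor microphysiometer with bicarbonate-free DMEM perfusion. […] Kb = M/(concentration ratio − 1), where the ratio is EC50 with antagonist over EC50 without. Reported as pKb, mean ± SEM of 3–6 experiments.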

Assay [2] addresses T2, Alpha-2B adrenergic receptor (Homo sapiens) (UniProt P18089).
T2 sequence (whole entry): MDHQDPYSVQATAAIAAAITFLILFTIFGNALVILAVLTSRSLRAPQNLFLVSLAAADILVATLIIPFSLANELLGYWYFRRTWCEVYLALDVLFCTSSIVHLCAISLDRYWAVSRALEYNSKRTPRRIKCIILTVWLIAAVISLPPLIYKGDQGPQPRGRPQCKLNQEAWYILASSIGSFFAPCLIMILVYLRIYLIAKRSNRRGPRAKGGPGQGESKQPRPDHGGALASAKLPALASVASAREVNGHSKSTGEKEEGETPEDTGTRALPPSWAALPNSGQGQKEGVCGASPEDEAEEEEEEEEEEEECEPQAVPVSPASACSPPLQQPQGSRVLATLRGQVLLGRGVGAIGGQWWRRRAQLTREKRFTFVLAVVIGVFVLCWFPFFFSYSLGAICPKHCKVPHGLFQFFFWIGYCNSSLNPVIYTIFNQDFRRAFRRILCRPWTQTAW
The experiment in a line: Antagonist activity at human alpha2B adrenoceptor expressed in CHO cells assessed as effect on agonist-induced extracellular acidification by microphysiometry. In kind it is functional, cell-based. In outline:
as §1

Assay [3] has as its target T3, Alpha-2C adrenergic receptor (Homo sapiens) (UniProt P18825).
T3 sequence (whole entry): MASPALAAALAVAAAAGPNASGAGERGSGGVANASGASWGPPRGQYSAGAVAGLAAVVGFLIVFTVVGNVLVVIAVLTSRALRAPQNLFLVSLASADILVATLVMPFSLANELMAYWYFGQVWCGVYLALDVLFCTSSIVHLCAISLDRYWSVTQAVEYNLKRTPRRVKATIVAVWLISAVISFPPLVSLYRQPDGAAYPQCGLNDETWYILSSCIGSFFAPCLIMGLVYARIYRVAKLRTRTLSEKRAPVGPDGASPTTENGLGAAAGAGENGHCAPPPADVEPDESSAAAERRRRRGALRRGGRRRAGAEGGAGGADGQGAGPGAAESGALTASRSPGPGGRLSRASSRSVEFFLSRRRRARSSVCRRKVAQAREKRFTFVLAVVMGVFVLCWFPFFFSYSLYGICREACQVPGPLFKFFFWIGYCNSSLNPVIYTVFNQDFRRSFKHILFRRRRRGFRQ
The experiment in a line: Agonist activity at human Alpha-2C adrenoceptor expressed in CHO cells assessed as induction of extracellular acidification by microphysiometry relative to (-)noradrenaline. In kind it is functional, cell-based. In outline: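 Cytosensor microphysiometry on CHO cells stably expressing one human α2-AR subtype, seeded at 3 × 10⁵ cells/cup and grown 24 h at 37 °C. Cells were perfused with bicarbonate-free DMEM and exposed to agonist for 4 min, with 30 min washes between exposures. The read-out is the change in acidification rate: peak after agonist minus the mean of three prior readings. […] Mean ± SEM, 3–6 experiments.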

Assay [4] addresses T4, Alpha-2A adrenergic receptor (Homo sapiens, UniProt P08913).
T4 sequence (P08913 whole entry): T1 sequence (whole entry)
The experiment in a line: Displacement of [3H]RX821002 from human alpha2A adrenoceptor expressed in CHO cells. In kind it is cell-based. In outline: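 Crude membranes from CHO cells expressing human α2A-AR were incubated in Tris-Mg buffer (50 mM Tris-HCl, 0.5 mM MgCl₂, pH 7.5). Ki came from one- or two-site nonlinear regression and is given as pKi.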
On the technique in general: Displacement assays read how much labelled ligand stays bound in the presence of the test substance.

Assay [5] deals with T5, Alpha-2B adrenergic receptor (Homo sapiens, UniProt P18089).
T5 sequence (P18089 whole entry): T2 sequence (whole entry)
The experiment in a line: Displacement of [3H]RX821002 from human alpha2B adrenoceptor expressed in CHO cells. In kind it is cell-based. In outline: (§2)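 Buffer was Tris-Mg (50 mM Tris-HCl, 0.5 mM MgCl2, pH 7.5), competitor 10^-9 to 10^-4 M, 30 min at room temperature. Bound ligand was filtered and counted. Ki by nonlinear one- or two-site fit, reported as pKi.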

For assay [6], the target named is T6, Alpha-2C adrenergic receptor (Homo sapiens, UniProt P18825).
T6 sequence (P18825 whole entry): T3 sequence (whole entry)
The experiment in a line: Displacement of [3H]RX821002 from human Alpha-2C adrenoceptor expressed in CHO cells. In kind it is cell-based. In outline:
as §2

The target in assay [7] is T6, Alpha-2C adrenergic receptor. The experiment in a line: Agonist activity at human Alpha-2C adrenoceptor expressed in CHO cells assessed as induction of extracellular acidification by microphysiometry. In kind it is functional, cell-based. In outline:
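Cytosensor microphysiometry on CHO cells stably expressing one human α2-AR subtype, seeded at 3 × 10⁵ cells/cup and grown 24 h at 37 °C. Cells were perfused with bicarbonate-free DMEM and exposed to agonist for 4 min, with 30 min washes between exposures. The read-out is the change in acidification rate: peak after agonist minus the mean of three prior readings. Mean ± SEM, 3–6 experiments.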

Assay [8] concerns Mus musculus. The experiment in a line: Enhancement of morphine-induced analgesic effect in CD1 mouse at 0.05 mg/kg, ip administered 15 mins before morphine dosing measured 30 to 240 mins post morphine challenge by radiant heat tail flick test. It counts as functional, organism-based. The arrangement: dose 0.05 mg/kg. In outline: (§3)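 Male CD-1 mice (25–35 g) received test agent 0.05 mg/kg ip or vehicle 15 min before morphine 5 mg/kg sc. Radiant-heat tail-flick to the lower third of the tail; baseline latency (2–3 s) is the mean of two trials. Latencies were read at 30, 60, 90, 120 and 240 min and expressed as %MPE. 7–8 mice per group, mean ± SEM.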

Assay [9] concerns Mus musculus. The experiment in a line: Analgesic effect in CD1 mouse at 0.05 mg/kg, ip by radiant heat tail flick test. It counts as functional, organism-based. The arrangement: dose 0.05 mg/kg. In outline: as §3
Assay [10] concerns the target T2, Alpha-2B adrenergic receptor (Homo sapiens). The settings on record: CHO.
Assay [11] concerns the target T4, Alpha-2A adrenergic receptor. The experiment in a line: Agonist activity at human alpha2A adrenoceptor expressed in CHO cells assessed as induction of extracellular acidification by microphysiometry. It counts as functional, cell-based. In outline:
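CHO cells stably expressing human α2A-AR were seeded at 3 × 10⁵ cells/cup and held 24 h at 37 °C under 5% CO₂. They were then perfused at 100 μL/min with bicarbonate-free DMEM containing glutamine and NaCl. Agonist exposure lasted 4 min, with 30 min washes between exposures.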

For assay [12], the target named is T5, Alpha-2B adrenergic receptor. The experiment in a line: Agonist activity at human alpha2B adrenoceptor expressed in CHO cells assessed as induction of extracellular acidification by microphysiometry.

One may read the pKb as the negative decadic logarithm of the Kb, by convention in mol/L. A word on the Ki: it is the dissociation constant of the complex between target and ligand, obtained from inhibition or displacement. Read a high Ki as lower affinity. The EC50 is the concentration that produces a half-maximal response.

For `C[C@@H](Oc1ccccc1-c1cccc([N+](=O)[O-])c1)C1=NCCN1`, the pKb in [1] was 7.11; in [2], 6.07. In assay [3], the Intrinsic activity is 0.8.

As to `Clc1cccc(Cl)c1NC1=NCCN1`, the Intrinsic activity in assay [3] was found to be 0.6.

Consider `CC(Oc1ccccc1-c1cccc([N+](=O)[O-])c1)C1=NCCN1` (racemic), for which the pKb was found to be 6.8 in assay [1] and 5.9 in assay [2]. In assay [3], the Intrinsic activity was 0.6.

For `C[C@@H](Oc1ccccc1C1CC1)C1=NCCN1`, the figures for the inhibitory constant (Ki) in assay [4], in assay [5] and in [6] were 44.7 nM, 562 nM and 126 nM, respectively. Also, the pKb in assay [1] is 6.9. Besides, the EC50 in assay [7] is 126 nM. Further, the Intrinsic activity in assay [3] was found to be 0.5. Moreover, the outcome in assay [8] was Active. Also, in assay [9], the result was inactive. Moreover, in [10], the pEC50 entry was “inactive”.

Consider `C[C@H](Oc1ccccc1-c1ccsc1)C1=NCCN1`, for which the results for the Ki in [4], in assay [5] and in assay [6] were 44.7 nM, 447 nM and 126 nM, respectively. Further, the EC50 was 63.1 nM in [11], 1000 nM in assay [12] and 6.31 nM in [7]. The Intrinsic activity in assay [3] amounted to 0.9.

As to `C[C@@H](Oc1ccccc1-c1ccccc1)C1=NCCN1`, in [3], the Intrinsic activity was 0.7.

Regarding `C[C@@H](Oc1ccccc1-c1cccc(O)c1)C1=NCCN1`, the Ki in [4] is 39.8 nM; in assay [5], 316 nM; in [6] it was 31.6 nM. The pKb was 6.4 in assay [1] and 5.67 in assay [2]. For the same compound, the EC50 in assay [7] is 25.1 nM. The Intrinsic activity in assay [3] was 1.

As to `CC(Oc1ccccc1-c1cccc(O)c1)C1=NCCN1` (racemic), in [1], the pKb was 6.2. Also, in assay [3], the Intrinsic activity stood at 1.15.

As for `CC(Oc1ccccc1C1CC1)C1=NCCN1` (racemic), the Ki in assay [4] was 22.9 nM; in [5] it was 309 nM; in assay [6] it was 79.4 nM. Further, the negative-log Kb (pKb) in [1] came out at 7. Also, the EC50 was 3160 nM in [12] and 39.8 nM in assay [7]. Further, in [3], the Intrinsic activity amounted to 0.9.

Turning to `C[C@@H](Oc1ccccc1-c1ccsc1)C1=NCCN1`, the Ki in assay [4] is 166 nM; in assay [5] it was 708 nM; in [6], 316 nM. Further, the results for the EC50 in assay [11] and in assay [7] were 3160 nM and 100 nM, respectively. Also, the Intrinsic activity in assay [3] amounted to 0.7. Moreover, the pEC50 result in assay [10] is “inactive”.

In the case of `CC(Oc1ccccc1-c1ccccc1)C1=NCCN1` (racemic), the Intrinsic activity in assay [3] was 0.8.

With `C[C@H](Oc1ccccc1-c1cccc([N+](=O)[O-])c1)C1=NCCN1`, the results for the pKb in assay [1] and in assay [2] were 7.35 and 5.93, respectively. Besides, the Intrinsic activity in assay [3] amounted to 0.45.

In the case of `C[C@H](Oc1ccccc1-c1cccc(O)c1)C1=NCCN1`, the results for the Ki in [4], in [5] and in [6] were 97.7 nM, 1000 nM and 112 nM, respectively. For the same compound, the negative-log Kb (pKb) in assay [1] stood at 6; in assay [2], 5.5. Also, the EC50 in [7] is 2510 nM. For the same compound, the Intrinsic activity in [3] amounted to 0.65.

With `C[C@H](Oc1ccccc1-c1ccccc1)C1=NCCN1`, the Intrinsic activity in assay [3] was found to be 0.9.

In the case of `CC(Oc1ccccc1-c1ccsc1)C1=NCCN1` (racemic), the Intrinsic activity in assay [3] was determined as 0.85. Further, in [10], the pEC50 entry was “inactive”.

Regarding `C[C@H](Oc1ccccc1C1CC1)C1=NCCN1`, the Ki in assay [4] is 20.9 nM; in assay [5], 263 nM; in [6] it was 63.1 nM. Moreover, the pKb in [1] came to 7.7. Besides, the results for the concentration giving a half-maximal response (EC50) in [12] and in assay [7] were 3160 nM and 35.5 nM, respectively. In addition, the Intrinsic activity in [3] was determined as 0.9. For the same compound, in assay [8], the outcome was Active. In assay [9], the result was inactive.
